# Reference: paper PMC3053052 (Neuropeptides, 2010)
# Tests used:
# STAR and TSPO = conditions: systemic alcohol administration; ref Herman et al., 2006; cited from earlier work
# [1] = target: T1, vascular NPY receptors (mainly Y1 subtype), rat testis (Rattus norvegicus, UniProt P21555); assay: Competition binding; conditions: 25 nM cold PYY; ^125I-PYY 10,000 cpm/100 μl (22.5 pM); rat testis sections
# T1 sequence (P21555 1-382): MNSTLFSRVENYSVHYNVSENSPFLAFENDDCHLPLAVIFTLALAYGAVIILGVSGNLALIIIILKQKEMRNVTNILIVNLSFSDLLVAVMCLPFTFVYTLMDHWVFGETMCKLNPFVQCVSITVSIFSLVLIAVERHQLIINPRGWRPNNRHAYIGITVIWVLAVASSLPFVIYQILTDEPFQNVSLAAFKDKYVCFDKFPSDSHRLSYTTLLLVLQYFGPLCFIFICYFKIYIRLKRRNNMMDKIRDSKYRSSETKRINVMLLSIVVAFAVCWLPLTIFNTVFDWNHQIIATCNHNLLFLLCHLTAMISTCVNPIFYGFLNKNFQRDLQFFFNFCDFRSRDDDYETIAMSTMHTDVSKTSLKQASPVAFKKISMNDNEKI
# [2] = system: NPY receptors in seminiferous tubules; assay: In vitro NPY receptor autoradiography, ^125I-PYY binding to seminiferous tubules; parameters: species or system rat; conditions: surrounding seminiferous tubules; 22.5 pM ^125I-PYY, 2,000 Ci/mmol
# In short: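 Serial sections of rat testis incubated with 125I-PYY (10,000 cpm/100 μl, 2,000 Ci/mmol, 22.5 pM). Competition run with subtype-selective ligands, including a Y5-selective PP analogue. Rat brain served as positive control. Slides were exposed to film, and signals were matched to adjacent sections stained with H&E, anti-Factor VIII (vessels) or anti-STAR (Leydig cells). Densities were quantified by computer-assisted imaging.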
# explanted GnRH neurons = conditions: ref Klenke et al., 2010; cited from earlier work
# [3] = system: steroidogenic acute regulatory (STAR) protein; assay: Leydig cell STAR protein level after itt NPY; format: in vivo, rat; conditions: Leydig cells, Western blot
# In short: (§1)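 Decapitation 1 h later. Leydig cells were isolated by collagenase dispersion and Percoll gradient, then lysed in RIPA. 25 μg protein per lane was probed with anti-STAR (1:1,500; 30-kDa form) or anti-TSPO (1:1,000). ECL signal was normalised to β-actin, as % of control.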
# [4] = system: translocator protein (TSPO); assay: Leydig cell TSPO level after itt NPY; format: in vivo, rat; conditions: Leydig cells, Western blot
# In short: as §1
# testes = conditions: ref Collin et al., 1998; cited from earlier work
# plasma LH = conditions: ref Pierroz et al., 1999; cited from earlier work
# T response to hCG = assay: Plasma testosterone response to hCG after intratesticular; format: in vivo, rat
# In short: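 Jugular-cannulated adult male rats, freely moving. Test peptide 5 μg/kg itt or vehicle under isoflurane, 1 h before hCG 1 IU/kg iv. One series pretreated with GnRH antagonist […] iv 2 h before hCG. Blood drawn before and 15, 30, 60, 90 min after hCG. Plasma T measured by commercial kit (sensitivity 0.2 ng/mL), cumulative T summed. N = 5–7; mean ± SEM; ANOVA/repeated measures.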
compound,measurement,setting,value
CCO [alcohol],STAR and TSPO concentrations,STAR and TSPO,significantly decreased STAR and TSPO concentrations
PYY: cold PYY used to assess non-specific binding,displacement of ^125I-PYY binding to testicular blood vessels at 25 nM,[1],Complete displacement
"^125I-PYY: ^125I-PYY (2,000 Ci/mmol; Anawa, Wangen, Switzerland)",^125I-PYY binding (in words),[2],no binding to surrounding seminiferous tubules
neuropeptide Y [NPY],neuronal activity of explanted GnRH neurons,explanted GnRH neurons,inhibits the neuronal activity of explanted GnRH neurons
same,changes in STAR levels (in words),[3],inconsistent and did not reach statistical significance
same,changes in TSPO levels (in words),[4],inconsistent and did not reach statistical significance
same,vasoconstriction in the testes,testes,reported to cause vasoconstriction in the testes
same,plasma LH levels,plasma LH,lower plasma LH levels
same,T response to hCG,"T response to hCG; NPY 5 μg/kg itt 1 h before hCG 1.0 U/kg iv, at all times studied (15, 30, 60, 90 min), P<0.01 vs vehicle, N = 5-7/point (Fig. 1)",markedly (P<0.01) blunted the T response to hCG at all times studied
same,basal plasma T levels,"T response to hCG; NPY 5 μg/kg itt, 1 h, vs vehicle, P<0.01, N = 5-7/point (Fig. 1)",significantly (P<0.01) decreased basal plasma T levels
same,cumulative plasma T after hCG,"T response to hCG; vehicle pre-treatment, NPY 5 μg/kg itt, hCG 1 U/kg iv, cumulative T 15, 30, 60 and 90 min after hCG, mean ± SEM, N = 5-7, P<0.01 vs itt vehicle (22.20 ± 3.25)",10.60 ± 0.98R ^a ng T/ ml
